In ChEMBL document CHEMBL1144182, “Antimicrobial and cytotoxic arylazoenamines. Part III: antiviral activity of selected classes of arylazoenamines” (Bioorg Med Chem, 2008):
Calls of active or inactive are those of the source. How the calls were made is not given here.

Legend:
[1] = Cytotoxicity against mock-infected human MT4 cells assessed as reduction in cell viability after 96 hrs by MTT assay; format: cell-based
Procedure, shortened: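 Exponentially growing MT-4 cells seeded at 1 × 10^5 cells/mL in RPMI-1640 with 10% FCS, penicillin and streptomycin, with or without serial compound dilutions. Incubated at 37 °C, 5% CO2; viability read by MTT after 96 h. CC50 is the concentration reducing mock-infected cell viability by 50%.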

[2] = Cytotoxicity against mock-infected MDBK cells assessed as reduction in cell viability after 96 hrs by MTT assay; format: cell-based, Bos taurus; details: cattle
Procedure, shortened: (§1)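 Cytotoxicity run in parallel with the antiviral assays. MDBK seeded at 6 × 10^5 and BHK at 1 × 10^6 cells/mL in maintenance medium with or without serial compound dilutions. Incubated 48–96 h at 37 °C, 5% CO2, then viability read by MTT. CC50 is the concentration reducing mock-infected cell viability by 50%.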

[3] = tested on: Bovine viral diarrhea virus 1; assay: Antiviral activity against BVDV infected in MDBK cells assessed as protection against virus-induced cytopathogenicity after 4 days by MTT assay; format: functional, organism-based; details: Bovine viral diarrhea virus isolates and strains, 96 h
Procedure, shortened: (§2)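 MDBK (BVDV) or BHK-21 (YFV) cells were seeded at 3 × 10^4 or 5 × 10^4 cells/well respectively and grown overnight to confluent monolayers at 37 °C in 5% CO2. Monolayers were infected at m.o.i. 0.01 in serum-free medium. After 1 h, MEM Earle's with 1% FCS was added, with or without serial compound dilutions. After 3–4 days at 37 °C, viability was read by MTT. EC50 was taken as 50% protection from virus-induced cytopathogenicity.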

[4] = Cytotoxicity against mock-infected BHK cells assessed as reduction in cell viability after 96 hrs by MTT assay; format: cell-based, Mesocricetus auratus; details: hamster; procedure, shortened: as §1
Yellow fever virus = assay: Antiviral activity against YFV infected in BHK21 cells assessed as protection against virus-induced cytopathogenicity after 4 days by MTT assay; format: functional, organism-based; details: BHK-21, 96 h; procedure, shortened: as §2
[5] = Cytotoxicity against mock-infected african green monkey Vero76 cells assessed as reduction in cell viability after 96 hrs by MTT assay; format: cell-based, Vero; details: chlorocebus sabaeus
Coxsackievirus B2 = assay: Antiviral activity against CVB2 infected in Vero76 cells assessed as reduction in virus plaque formation after 4 days by MTT assay; format: functional, organism-based; details: Enterovirus B, Vero 76, 96 h
[6] = tested on: Respiratory syncytial virus; assay: Antiviral activity against RSV infected in Vero76 cells assessed as reduction in virus plaque formation after 4 days by MTT assay; format: functional, organism-based; details: human respiratory syncytial virus, Vero 76, 96 h
Poliovirus 1 = assay: Antiviral activity against Sb1 virus infected in Vero76 cells assessed as reduction in virus plaque formation after 4 days by MTT assay; format: functional, organism-based; details: Enterovirus C, Sabin, Vero 76, 96 h
[7] = tested on: Human immunodeficiency virus 1; assay: Antiviral activity against HIV1 infected in MT4 cells assessed as virus-induced cytopathogenicity after 4 days; format: functional, organism-based
Vaccinia virus = assay: Antiviral activity against VV infected in Vero76 cells assessed as reduction in virus plaque formation after 4 days by MTT assay; format: functional, organism-based; details: Orthopoxvirus vaccinia; Vero 76
[8] = tested on: Vesicular stomatitis virus; assay: Antiviral activity against VSV infected in Vero76 cells assessed as reduction in virus plaque formation after 4 days by MTT assay; format: functional, organism-based; details: Vero 76

Compound | CC50 at 96 h [1] | CC50 at 96 h [2] | EC50 [3] | CC50 at 96 h [4] | EC50 (Yellow fever virus) | CC50 at 96 h [5] | EC50 (Coxsackievirus B2) | EC50 [6] | EC50 (Poliovirus 1) | Activity [7] | Activity (Vaccinia virus) | Activity [8]
C(=C\N1CCSCC1)/N=N/c1ccccc1 | 19 µM | 14 µM | > 14 µM | > 100 µM | > 100 µM | 30 µM | 6 µM | > 30 µM | > 30 µM | inactive | inactive | inactive
CCOC(=O)c1ccc(/N=N/C=C/N2CCCC2)cc1 | 26 µM | 100 µM | > 100 µM | > 100 µM | > 100 µM | > 100 µM | 50 µM | > 100 µM | > 100 µM | inactive | inactive | inactive
Clc1ccccc1N1CCN(/C=C/N=N/c2ccccc2)CC1 | 16 µM | 13 µM | > 13 µM | 69 µM | > 69 µM | 14 µM | 5 µM | 5 µM | > 14 µM | inactive | inactive | inactive
O=[N+]([O-])c1ccc(/N=N\C2=C3CCCCN3CCC2)cc1 | 91 µM | > 100 µM | 86 µM | > 100 µM | ≥ 100 µM | 100 µM | 26 µM | > 100 µM | > 100 µM | inactive | inactive | inactive
CN1C=C(/N=N/c2ccc([N+](=O)[O-])cc2)CCC1 | > 100 µM | 62 µM | 11 µM | > 100 µM | > 100 µM | > 100 µM | > 100 µM | > 100 µM | > 100 µM | inactive | inactive | inactive
FC(F)(F)c1cc(/N=N\C2=C3CCCCN3CCC2)ccc1Cl | 19 µM | 35 µM | > 35 µM | 41 µM | > 41 µM | > 100 µM | 64 µM | > 100 µM | > 100 µM | inactive | inactive | inactive
CN1/C(=C\N=N\c2ccccc2)C(C)(C)c2ccccc21.[O-][Cl+3]([O-])([O-])O | 30 µM | 20 µM | > 20 µM | 47 µM | > 47 µM | 73 µM | > 73 µM | > 73 µM | > 73 µM | inactive | inactive | inactive
Clc1ccc(N2CCN(/C=C/N=N/c3ccccc3)CC2)cc1 | 21 µM | 7.5 µM | > 7.5 µM | 29 µM | 7.5 µM | 45 µM | 7 µM | 7 µM | > 45 µM | inactive | inactive | inactive
FC(F)(F)c1cccc(N2CCN(/C=C/N=N/c3ccccc3)CC2)c1 | 30 µM | 9 µM | > 9 µM | 43 µM | 9 µM | 11 µM | > 11 µM | 4 µM | > 11 µM | inactive | inactive | inactive
C(/N=N/c1ccccc1)=C1/CCCN1Cc1ccccc1 | 22 µM | 74 µM | > 74 µM | 31 µM | > 31 µM | 87 µM | 16 µM | 30 µM | > 87 µM | inactive | inactive | inactive
FC(F)(F)c1cc(/N=N/C2=CN(Cc3ccccc3)CCC2)ccc1Cl | 43 µM | 28 µM | ≥ 28 µM | 32 µM | 22 µM | 48 µM | 4 µM | > 48 µM | > 48 µM | inactive | inactive | inactive
O=[N+]([O-])c1cccc(/N=N\C2=C3CCCCN3CCC2)c1 | 37 µM | > 100 µM | 100 µM | 87 µM | > 87 µM | 90 µM | 71 µM | > 90 µM | 20 µM | inactive | inactive | inactive
Fc1ccc(N2CCN(/C=C/N=N/c3ccccc3)CC2)cc1 | 17 µM | 13 µM | > 13 µM | 50 µM | 20 µM | 35 µM | 5 µM | 9 µM | > 35 µM | inactive | inactive | inactive
CN1CCC/C1=C\N=N\c1ccc(Br)cc1 | 23 µM | > 100 µM | 11 µM | > 100 µM | > 100 µM | > 100 µM | 36 µM | 20 µM | > 100 µM | inactive | inactive | inactive
COc1ccc(/N=N/C=C2\CCCN2C)cc1 | > 100 µM | 67 µM | 18 µM | 77 µM | > 77 µM | 100 µM | 5 µM | > 100 µM | > 100 µM | inactive | inactive | inactive
Fc1ccccc1N1CCN(/C=C/N=N/c2ccccc2)CC1 | 32 µM | 10 µM | > 10 µM | 62 µM | > 62 µM | 34 µM | 6 µM | 6 µM | > 34 µM | inactive | inactive | inactive
Clc1ccccc1/N=N\C1=C2CCCCN2CCC1 | 78 µM | > 100 µM | > 100 µM | 93 µM | > 93 µM | > 100 µM | 32 µM | 60 µM | > 100 µM | inactive | inactive | inactive
CC(=O)c1ccc(N2CCN(/C=C/N=N/c3ccccc3)CC2)cc1 | 21 µM | 8 µM | > 8 µM | 49 µM | > 49 µM | 11 µM | > 11 µM | 0.9 µM | > 11 µM | inactive | inactive | inactive
CN1CCC/C1=C\N=N\c1cc(C(F)(F)F)cc(C(F)(F)F)c1 | 2 µM | 36 µM | > 36 µM | 48 µM | > 48 µM | 93 µM | > 93 µM | > 93 µM | > 93 µM | inactive | inactive | inactive
C(=C\N1CCCC1)/N=N/c1ccccc1 | 8 µM | 63 µM | > 63 µM | 82 µM | > 82 µM | 70 µM | 4 µM | 30 µM | > 70 µM | inactive | inactive | inactive
COc1ccc(N2CCN(/C=C/N=N/c3ccccc3)CC2)cc1 | 29 µM | 19 µM | > 19 µM | 46 µM | > 46 µM | 38 µM | 5 µM | 6 µM | > 38 µM | inactive | inactive | inactive
